For orientation: GI50 means the concentration at which growth is held to half of that of the control.

The values that follow come from article PMC6771261 (Journal of natural products, 2019).

One assay deals with HRECs. The experiment in a line: Matrigel based tube formation assay. To be noted: HRECs on Matrigel, 8 hours, different concentrations. The class given is cell-based, human. The gist of the method: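 HRECs (passage 5–8) in EGM-2 were seeded at 15,000 cells per well onto Matrigel-coated wells, with DMSO vehicle or a range of test compound concentrations. A known antiangiogenic homoisoflavonoid served as positive control. After 8 h, wells were imaged and tube length was quantified by image analysis. Mean ± SEM, n=3–6 wells, duplicate experiments; one-way ANOVA with Dunnett's post hoc test vs DMSO.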

In assay [1] the test system is HRECs (human retinal microvascular endothelial cells). To be noted: read-out: GI50 (HREC); as reported; cited from earlier work.
Assay [2] has as its system HUVECs (human umbilical vein endothelial cells). The following applies: read-out: GI50 (HUVEC); as reported; cited from earlier work.
In assay [3] the test system is 92–1 uveal melanoma cells. To be noted: read-out: GI50 (92–1); as reported; cited from earlier work.
Another assay deals with Y79 retinoblastoma cells. To be noted: read-out: GI50 (Y79); as reported; cited from earlier work.

In the case of `COc1ccc(C[C@@H]2COc3cc(OC)c(OC)c(OC)c3C2=O)cc1O` [Compound 45, 5,6,7-trimethoxy-3(R)-(3ʹhydroxy-4ʹ-methoxybenzyl)-4-chromanone], the “ability of HRECs to form tubes (tubule length compared to DMSO control)” value with HRECs was “effective”.
Same read-out and setting: then `COc1ccc(/C=C2\COc3cc(OC)c(OC)c(O)c3C2=O)cc1O` [Compound 48, (E)-5-hydroxy-6,7-trimethoxy-3-(3ʹhydroxy-4ʹ-methoxybenzylidene)-4-chromanone], with “effective”; and `CCOc1ccc(C(=O)/C=C/c2ccc(OC)c(OC)c2)c(O)c1C` [Compound 50, (E)-3-(3,4-dimethoxylphenyl)-1-(4-ethoxy-2-hydroxy-3-methyl-phenyl)prop-2-en-1-one], with “effective”.
On to `COc1ccc(CC2COc3cc(O)c(OC)c(O)c3C2=O)cc1O` (stereo not shown) [cremastranone], for which the concentration for 50% growth inhibition (GI50) in assay [1] is 220 nM; in assay [2], 380 nM; in assay [3], 48 µM; in the assay with Y79 retinoblastoma cells, 9.8 µM.
